In ChEMBL document CHEMBL1821604, “Anticancer activity and cDNA microarray studies of a (RS)-1,2,3,5-tetrahydro-4,1-benzoxazepine-3-yl]-6-chloro-9H-purine, and an acyclic (RS)-O,N-acetalic 6-chloro-7H-purine” (Eur J Med Chem, 2011) one finds Activity, IC50 and selectivity ratio data, which are given here for two compounds.

One data set relates to MCF7. In words: Induction of apoptosis in human MCF7 cells at IC50 after 48 hrs using annexin V-FITC staining by flow cytometry. It counts as functional.
Data set [1] is described as follows: Cytotoxicity against rat IEC-6 cells after 6 days by SRB colorimetric assay. In kind it is cell-based. To be noted: IEC-6, 144 h. For orientation: Sulforhodamine B stains cellular protein and so reports cell mass.
The nature of data set [2]: Therapeutic index, ratio of IC50 for rat IEC-6 cells to IC50 for human HT-29 cells. It counts as cell-based. To be noted: IEC-6 cells (normal) versus HT-29 cells (cancer), read-out: Ratio IC50. Summed up: (§1)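 Each cell line grown in DMEM with 10% FBS, 37 °C, 5% CO₂. Cells seeded and allowed 24 h, then drug added in medium (≤0.1% v/v DMSO). Medium and drug renewed at day 3, cells kept 3 more days. Sulforhodamine-B read at 492 nm. IC₅₀ taken from semilog dose-response curves by linear interpolation, triplicate wells, at least twice. Index = IC₅₀ normal line / IC₅₀ cancer line.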

The test system of another data set is HT-29. Put plainly: Cytotoxicity against human HT-29 cells after 6 days by SRB colorimetric assay. In kind it is functional, cell-based. To be noted: HT-29, 144 h.
In another data set the test system is MCF-10A. In words: Cytotoxicity against human MCF10A cells after 6 days by SRB colorimetric assay. In kind it is cell-based. To be noted: 144 h.
Data set [3] can be described thus: Therapeutic index, ratio of IC50 for human MCF10A cells to IC50 for human MCF7 cells. It counts as cell-based. To be noted: MCF10A cells (normal) versus MCF7 cells (cancer), read-out: Ratio IC50. Summed up: as §1

In the data set on MCF7, `CC(=O)O[C@H]1C(=O)[C@@]2(C)[C@H]([C@H](OC(=O)c3ccccc3)[C@]3(O)C[C@H](OC(=O)[C@H](O)[C@@H](NC(=O)c4ccccc4)c4ccccc4)C(C)=C1C3(C)C)[C@]1(OC(C)=O)CO[C@@H]1C[C@@H]2O` [PACLITAXEL] returned an Activity of 43%.

Broadly, the IC50 is the concentration needed to halve the response being measured. Lower therefore signals greater potency. Take `O=c1[nH]cc(F)c(=O)[nH]1` [FLUOROURACIL]: the IC50 in data set [1] is 660 nM; in the data set on HT-29, 1080 nM; with MCF-10A, 730 nM. The selectivity ratio is 0.61 in data set [2] and 0.17 in data set [3].
